Screening results from PubChem BioAssay.
The list is not random: actives were taken first. Their share in the collection is about 2.5%.
NALP1 yeast inh: inhibitors of NALP1 inflammasome in yeast | S. cerevisiae NALP1/ASC/caspase-1 growth, X-gal OD620, 72 h | inhibition, % at 10 µM | 0.61% of 280,000 active; in the data active means inhibition mostly above about 24%, no sharp cut-off; inactive means mostly below about 32%
MC4R ag barr: agonists of human melanocortin 4 receptor (MC4R) beta-arrestin | P32245 | 0.98% of 360,000 active | activation, % at 8.9 µM | U2OS MC4R beta-arrestin complementation, luminescence; percent of melanotan II response, DMSO zero | AID 540308;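 active means activation above a per-plate cutoff, the mean activation of sample wells on that plate plus 3 SD, cut at about 8% in these data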
Target sequence (P32245 whole entry, looked up): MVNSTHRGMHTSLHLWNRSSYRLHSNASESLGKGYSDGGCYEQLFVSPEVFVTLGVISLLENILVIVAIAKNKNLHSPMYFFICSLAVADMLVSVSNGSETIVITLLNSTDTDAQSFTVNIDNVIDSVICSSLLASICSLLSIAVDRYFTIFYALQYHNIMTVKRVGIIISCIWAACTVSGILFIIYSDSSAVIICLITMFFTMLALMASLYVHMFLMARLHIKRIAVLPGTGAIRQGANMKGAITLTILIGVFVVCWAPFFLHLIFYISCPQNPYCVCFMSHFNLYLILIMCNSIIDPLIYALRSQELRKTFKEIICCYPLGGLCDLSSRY
NLRP3 yeast inh: NALP3 inhibition in yeast. 0.39% of 330,000 active. AID 2825. inhibition, % at 10 µM. Yeast reconstituted NLRP3/ASC/caspase-1, beta-gal luminescence, 24 h;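 active means inhibition of 50% or more; inactive means inhibition below 50%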;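 further: plate controls were induced DMSO wells for no effect and uninduced yeast grown without galactose for full effect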
MC4R antagonist: antagonists of human melanocortin 4 receptor (MC4R); inhibition, % at 6.5 µM; P32245; MC4R-expressing cells, MTII-stimulated cAMP, LANCE TR-FRET; 0.48% of 360,000 active; AID 540295;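 active means inhibition above its plate's cutoff, the mean of tested wells on that plate plus 3 SD, cut at about 29% in these data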;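 further: 0% = Melanotan II alone and 100% = Melanotan II plus saturating MCL0020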
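System: U2OS-MC4R stable cell line; Technique: Eu-cAMP/anti-cAMP TR-FRET, emission 671 nm; Repeats: single well per compound; Also added: Melanotan II; Dosing: one concentration, 6.5 µM nominal; Schedule: 30-min compound, 1-h challenge, 1-h detection, room temperature.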
Tb MetRS inh: blocks T. brucei methionyl-tRNA synthetase activity. AID 624268. purified T. brucei MetRS, ATP depletion, Kinase-Glo luminescence. inhibition, % at 11.9 µM. 0.4% of 360,000 active;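 active means inhibition above a per-plate cutoff of the control wells' mean inhibition plus 3 SD, cut at about 5.5% in these data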;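 further: 0% = DMSO wells median and 100% = median of wells with control inhibitor compound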
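System: purified T. brucei MetRS enzyme / Detection: Kinase-Glo luciferase luminescence reporting remaining unconsumed ATP / Medium: HEPES buffer with MgCl2, KCl, DTT, spermine, BSA, pyrophosphatase / Replication: singlicate, one well per compound / Evaluation: percent inhibition relative to median high and low control wells / Schedule: 2 h aminoacylation at 25 °C after 15 min preincubation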
A1 inh: inhibitors of the anti-apoptotic protein A1, read as caspase activation; caspase activation, % (test concentration not listed); MEF A1-2A-BIM cells, Caspase-Glo 3/7 luminescence, 3 h; percent of clofoctol response, vehicle zero; 0.066% of 330,000 active;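 active means over half of replicate activation scores above 10%, or exactly half above 10 with the replicate mean above 10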
cAMP nonselect: U2OS forskolin cAMP inhibition counter-screen; shares compounds with MC4R antagonist; parental U2OS, LANCE TR-FRET; inhibition, % at 6.5 µM; 26% of 1,600 active; AID 602193;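 active means mean inhibition over triplicates above the low-control well mean plus 3 SD, set per campaign, cut at about 13% in these data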;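 further: signal is single emission at 671 nm which falls as cellular cAMP rises; 0% = forskolin-stimulated wells and 100% = buffer without forskolin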
MC4R antag conf: human MC4R cAMP antagonism confirmation; shares compounds with MC4R antagonist; MC4R-expressing cells, MTII-stimulated cAMP, TR-FRET; inhibition, % at 6.5 µM; 27% of 1,600 active; AID 602195; in the data active means inhibition above about 29%;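 further: 0% = agonist stimulated wells alone and 100% = agonist stimulated wells plus saturating reference antagonist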
* hit, by the source's call; x = no result given.

SMILES | NALP1 yeast inh | MC4R ag barr | NLRP3 yeast inh | MC4R antagonist | Tb MetRS inh | A1 inh | cAMP nonselect | MC4R antag conf
O=c1c(=Nc2ccccc2O)c(=O)c2ccccc12 | 6 | -2 | 37 | 34* | 0 | -2 | 4 | -1
CC(=O)Nc1cc(-c2ccc(C(=O)N3CCOCC3)cc2)cn2c(-c3ccc(F)cc3)cnc12 | x | 7 | x | -1 | 0 | x | x | x
Cc1c(Cl)cccc1N1C(=O)C(N2C(=O)c3cccc([N+](=O)[O-])c3C2=O)C1c1cccs1 (stereo not drawn) | 3 | -4 | 1 | 35* | -1 | 0 | -6 | -4
COc1ccc([N+](=O)[O-])c(C=CC(=O)c2ccccn2)c1 | x | 0 | x | 30* | 0 | x | -1 | 14
NC(=O)c1ccc(NCC2COc3ccccc3O2)c([N+](=O)[O-])c1 (stereo not drawn) | 10 | -1 | 17 | 36* | 0 | -1 | -2 | -3
CCOC(=O)CNC(=O)CSc1nc2c(C)cccc2cc1CC | 5 | 2 | 11 | 34* | 0 | 0 | 0 | 5
Cc1cccc(C)c1N1CCN(c2n[nH]c(N)n2)CC1 | 16 | -1 | 15 | 13 | -1 | 0 | x | x
O=C(COC(=O)c1cc(-c2ccc(Cl)s2)nc2ccccc12)NCc1ccco1 | 1 | -1 | -1 | 18 | -1 | -1 | x | x
C[C@@H]1CCCCO[C@H](CN(C)C(=O)Nc2ccc(F)cc2)[C@@H](C)CN([C@H](C)CO)C(=O)c2cc(NC(=O)c3ccccc3)ccc2O1 | x | -1 | x | -1 | -1 | x | x | x
Cc1ccc(NC(=O)C2CC(O)CN2C(=O)OCc2ccccc2)c(C)c1 (stereo not drawn) | 8 | 2 | 19 | 3 | -1 | -1 | x | x
Cc1ccc(-n2nc3c(=S)[nH]nc(C)c3c2C)cc1 | 34 | -2 | 10 | 146* | -1 | 1 | 90* | 147*
Cc1cccc2cc(C#N)c(SCC(=O)NCc3cccs3)nc12 | -38 | 3 | 6 | 39* | 0 | -1 | 41* | 80*
Cc1cc2nccc(-c3ccc(Cl)c([N+](=O)[O-])c3)n2n1 | 2 | 1 | 28 | 41* | -1 | 0 | -11 | 29*
N#Cc1c(-c2ccc(Br)cc2)cc(-c2cccnc2)nc1N | 42 | -1 | 34 | 7 | -1 | 0 | x | x
CSCCC(NC(=O)c1cccc(C)c1)C(=O)OCN1C(=O)c2ccccc2C1=O (stereo not drawn) | x | -2 | 11 | 30* | 0 | 1 | 10 | 41*
COCCNC(=O)C1(C)CCN(C(=O)c2sccc2C)C1 (stereo not drawn) | x | -2 | x | 0 | 0 | x | x | x
CC1CCCC(C)N1C(=O)COC(=O)CNC(=O)c1ccccc1F (stereo not drawn) | x | -2 | 21 | 13 | -1 | 1 | x | x
CC(C)Cc1nc2oc3c(Cl)ncnc3c2c2c1CCCC2 | x | -2 | -2 | 46* | -1 | 0 | 14* | 32*
Cc1cc(C)c(NC(=O)c2cccc(NC(=O)c3ccco3)c2)c(C)c1 | 2 | -1 | 20 | 30* | 0 | 1 | -2 | -18
O=C1/C(=C/c2ccc([N+](=O)[O-])cc2)C=C(c2ccccc2)N1c1ccc(O)cc1 | 17 | -1 | 9 | 32* | 0 | -1 | 9 | 20
CCc1ccc(C(O)c2ncc(-c3cccc(C)c3)[nH]2)cc1 (stereo not drawn) | x | 0 | x | -3 | 0 | x | x | x
CC(C)(C)Nc1nc(Cl)nc(N(C#N)CN2C(=O)c3ccccc3S2(=O)=O)n1 | 21 | -1 | 20 | 35* | -2 | -1 | 25* | 51*
CCOC(=O)CS(=O)(=O)c1nc(-c2ccc(F)cc2)cc(C(F)(F)F)n1 | 15 | -3 | 13 | 32* | -1 | 1 | 13 | -1
CCOC(=O)c1cnc2ccc(OCC)cc2c1NCc1ccccc1 | 18 | 0 | 6 | 35* | 0 | -1 | 7 | 22
Cc1ccc2nc(-c3ccc(NC(=O)C(C)Sc4nncs4)cc3)sc2c1 (stereo not drawn) | x | 3 | 8 | 43* | 0 | -1 | 2 | 18
SMILES | NALP1 yeast inh | MC4R ag barr | NLRP3 yeast inh | MC4R antagonist | Tb MetRS inh | A1 inh | cAMP nonselect | MC4R antag conf
CCCCn1c(N)c(N(CCOC)C(=O)COC(=O)COc2c(C)cc(C)cc2C)c(=O)[nH]c1=O | x | -3 | 15 | 15 | 0 | 0 | x | x
O=C1CSC(c2cccnc2)N1Cc1cccnc1 (stereo not drawn) | -5 | 0 | -7 | 29* | -1 | 0 | 3 | 12
CCCC1=[N+](CC(=O)c2ccccc2)CCn2cccc21 | 24 | -1 | 34 | 29* | 1 | -1 | 2 | 4
CCCCCCn1c(=O)n2n(c1=O)[C@@H]1CN(S(=O)(=O)c3ccc(C)cc3)C[C@]1(O)[C@@H](OC(=O)NCc1ccco1)C2 | x | 0 | x | 11 | 0 | x | x | x
COC(=O)COc1ccc(NC(=O)Cn2nc(-c3ccccc3)c3ccccc3c2=O)cc1 | 7 | 0 | 0 | 29* | 0 | 0 | 19* | 38*
FC(F)Oc1ccc(-n2cc(-c3ccc(Cl)cc3)[n+]3c2CCCCC3)cc1 | -18 | -1 | 3 | 29* | 0 | -1 | -1 | -5
Cc1cc(NC(=O)CSc2nc3ccccc3cc2C#N)no1 | 14 | 0 | 22 | 51* | 0 | 1 | 7 | 0
CCCCCCCCCCCCCCCCn1cc[n+](CC(C)=O)c1 | 78* | 16* | x | 29* | 0 | x | 3 | 33*
Cc1ccoc1C(=O)N1CCCC(CCC(=O)N2CCN(c3ccccn3)CC2)C1 (stereo not drawn) | -2 | 0 | 18 | 31* | 0 | 0 | 3 | 7
